Reference: ChEMBL document CHEMBL3739417, “Synthesis and biological evaluation of novel 4,5-disubstituted 2H-1,2,3-triazoles as cis-constrained analogues of combretastatin A-4” (2015)

Assays:
Type in all cases: functional
U-251 = test: Growth inhibition of human U251 cells after 48 hrs by sulforhodamine B assay; settings: U-251, 48 h
Method in brief: (§1)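 NCI-60 panel screen by SRB assay (Rubinstein method). Percentage growth taken from optical density of SRB colour, read before and 48 hrs after exposure to compound or vehicle control. All analogues first screened at 10^-5 M. Analogues giving 60% growth inhibition at that level in at least eight lines then went to a five-concentration dose-response study.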

[1] = Growth inhibition of human HOP92 cells after 48 hrs by sulforhodamine B assay; settings: HOP-92, 48 h; method in brief: as §1
MDA-MB-231 = test: Growth inhibition of human MDA-MB-231 cells after 48 hrs by sulforhodamine B assay; settings: MDA-MB-231, 48 h; method in brief: as §1
CAKI-1 = test: Growth inhibition of human CAKI-1 cells after 48 hrs by sulforhodamine B assay; settings: CAKI-1, 48 h; method in brief: as §1
[2] = Growth inhibition of human MOLT4 cells after 48 hrs by sulforhodamine B assay; settings: MOLT-4, 48 h; method in brief: as §1
SR = test: Growth inhibition of human SR cells after 48 hrs by sulforhodamine B assay; method in brief: as §1
[3] = Growth inhibition of human DU145 cells after 48 hrs by sulforhodamine B assay; settings: DU-145, 48 h; method in brief: as §1
[4] = Growth inhibition of human HL-60(TB) cells after 48 hrs by sulforhodamine B assay; settings: HL-60, 48 h; method in brief: as §1
HT-29 = test: Growth inhibition of human HT-29 cells after 48 hrs by sulforhodamine B assay; settings: HT-29, 48 h; method in brief: as §1
[5] = Growth inhibition of human SW620 cells after 48 hrs by sulforhodamine B assay; settings: SW-620, 48 h; method in brief: as §1
[6] = Growth inhibition of human HCC2998 cells after 48 hrs by sulforhodamine B assay; settings: HCC 2998, 48 h; method in brief: as §1
[7] = Growth inhibition of human COLO205 cells after 48 hrs by sulforhodamine B assay; settings: COLO 205, 48 h; method in brief: as §1
[8] = Growth inhibition of human NCI-ADR-RES cells after 48 hrs by sulforhodamine B assay; method in brief: as §1
SK-MEL-2 = test: Growth inhibition of human SK-MEL-2 cells after 48 hrs by sulforhodamine B assay; settings: SK-MEL-2, 48 h; method in brief: as §1
[9] = Growth inhibition of human LOXIMVI cells after 48 hrs by sulforhodamine B assay; settings: LOX IMVI; method in brief: as §1
[10] = Growth inhibition of human UO31 cells after 48 hrs by sulforhodamine B assay; settings: UO-31, 48 h; method in brief: as §1
[11] = Growth inhibition of human IGROV1 cells after 48 hrs by sulforhodamine B assay; settings: IGROV-1, 48 h; method in brief: as §1
NCI-H460 = test: Growth inhibition of human NCI-H460 cells after 48 hrs by sulforhodamine B assay; settings: NCI-H460, 48 h; method in brief: as §1
[12] = Growth inhibition of human HCT116 cells after 48 hrs by sulforhodamine B assay; settings: HCT-116, 48 h; method in brief: as §1
A498 = test: Growth inhibition of human A498 cells after 48 hrs by sulforhodamine B assay; settings: A498, 48 h
Method in brief: (§2)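 NCI-60 sulforhodamine B screen. Compounds were first tested at a single dose of 10⁻⁵ M; hits, defined as ≥60% growth inhibition in at least eight lines, went on to a five-concentration dose–response. SRB optical density was read before and 48 h after exposure to compound or vehicle. Percentage growth was calculated from OD.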

[13] = Growth inhibition of human PC3 cells after 48 hrs by sulforhodamine B assay; settings: PC-3, 48 h; method in brief: as §1
NCI-H23 = test: Growth inhibition of human NCI-H23 cells after 48 hrs by sulforhodamine B assay; settings: NCI-H23, 48 h; method in brief: as §1
MDA-MB-468 = test: Growth inhibition of human MDA-MB-468 cells after 48 hrs by sulforhodamine B assay; settings: MDA-MB-468, 48 h; method in brief: as §1
786-0 = test: Growth inhibition of human 786-0 cells after 48 hrs by sulforhodamine B assay; settings: 786-0, 48 h; method in brief: as §1
KM12 = test: Growth inhibition of human KM12 cells after 48 hrs by sulforhodamine B assay; settings: KM12, 48 h; method in brief: as §1
[14] = Growth inhibition of human SF268 cells after 48 hrs by sulforhodamine B assay; settings: SF-268, 48 h; method in brief: as §1
ACHN = test: Growth inhibition of human ACHN cells after 48 hrs by sulforhodamine B assay; method in brief: as §1
MDA-MB-435 = test: Growth inhibition of human MDA-MB-435 cells after 48 hrs by sulforhodamine B assay; settings: MDA-MB-435, 48 h; method in brief: as §2
[15] = Growth inhibition of human HCT15 cells after 48 hrs by sulforhodamine B assay; settings: HCT-15, 48 h; method in brief: as §1
CCRF-CEM = test: Growth inhibition of human CCRF-CEM cells after 48 hrs by sulforhodamine B assay; method in brief: as §1
A549 = test: Growth inhibition of human A549/ATCC cells after 48 hrs by sulforhodamine B assay; settings: A549, 48 h; method in brief: as §1
[16] = Growth inhibition of human SF295 cells after 48 hrs by sulforhodamine B assay; settings: SF-295, 48 h; method in brief: as §1
[17] = Growth inhibition of human SNB75 cells after 48 hrs by sulforhodamine B assay; settings: SNB-75, 48 h; method in brief: as §1
[18] = Growth inhibition of human SKOV3 cells after 48 hrs by sulforhodamine B assay; settings: SK-OV-3, 48 h; method in brief: as §1
[19] = Growth inhibition of human OVCAR3 cells after 48 hrs by sulforhodamine B assay; settings: OVCAR-3, 48 h; method in brief: as §2
MCF7 = test: Growth inhibition of human MCF7 cells after 48 hrs by sulforhodamine B assay; settings: MCF7, 48 h; method in brief: as §1
[20] = Growth inhibition of human RPMI8226 cells after 48 hrs by sulforhodamine B assay; settings: RPMI-8226, 48 h; method in brief: as §1
[21] = read-out: LD50 (the source's name)

For `Clc1ccc(-c2n[nH]nc2-c2ccccn2)c(Cl)c1`, the GI50 (U-251) was 5.35 µM, the CC50 (U-251; [21]) was > 100 µM and the GI50 [1] was 3.28 µM. For the same compound, the CC50 [1, 21] was > 100 µM, the GI50 (MDA-MB-231) was 5.89 µM and the CC50 (MDA-MB-231; [21]) was > 100 µM. The GI50 (CAKI-1) was 8.42 µM, the CC50 (CAKI-1; [21]) was > 100 µM and the GI50 [2] was 4.23 µM. For the same compound, the CC50 [2, 21] was > 100 µM, the GI50 (SR) was 5.43 µM and the LC50 (concentration giving 50% net cell kill) (SR; read-out: LD50) was > 100 µM. The GI50 [3] was 1.41 µM, the CC50 [3, 21] was > 100 µM and the GI50 [4] was 5.75 µM. For the same compound, the CC50 [4, 21] was > 100 µM, the GI50 (HT-29) was 4.56 µM and the LC50 (concentration killing 50% of cells) (HT-29; read-out: LD50) was > 100 µM. The GI50 [5] was 4.4 µM, the LD50 (concentration killing 50% of cells) [5] was > 100 µM and the GI50 [6] was 9.16 µM. The CC50 [6, 21] was > 100 µM, the GI50 [7] was 2.89 µM and the CC50 [7, 21] was > 100 µM. For the same compound, the GI50 [8] was 3.92 µM, the CC50 [8, 21] was > 100 µM and the GI50 (SK-MEL-2) was 6.52 µM. The CC50 (SK-MEL-2; [21]) was > 100 µM, the GI50 [9] was 4.83 µM and the CC50 [9, 21] was > 100 µM. The GI50 [10] was 6.84 µM, the LC50 (concentration killing 50% of cells) ([10]; read-out: LD50) was > 100 µM and the GI50 [11] was 5.94 µM. For the same compound, the CC50 [11, 21] was > 100 µM, the GI50 (NCI-H460) was 3.67 µM and the CC50 (NCI-H460; [21]) was > 100 µM. For the same compound, the GI50 [12] was 2.89 µM, the CC50 [12, 21] was > 100 µM and the GI50 (A498) was 3.18 µM. The LC50 (50% net cell kill) (A498; read-out: LD50) was > 100 µM, the GI50 [13] was 4.5 µM and the CC50 [13, 21] was > 100 µM. For the same compound, the GI50 (NCI-H23) was 9.13 µM, the LC50 (concentration giving 50% cell kill) (NCI-H23; read-out: LD50) was > 100 µM and the GI50 (MDA-MB-468) was 3.2 µM. For the same compound, the CC50 (MDA-MB-468; [21]) was > 100 µM, the GI50 (786-0) was 2.75 µM and the LC50 (concentration killing 50% of cells) (786-0; read-out: LD50) was > 100 µM. The GI50 (KM12) was 6.87 µM, the LC50 (concentration killing 50% of cells) (KM12; read-out: LD50) was > 100 µM and the GI50 [14] was 7.36 µM. The CC50 [14, 21] was > 100 µM, the GI50 (ACHN) was 1.75 µM and the CC50 (ACHN; [21]) was > 100 µM. For the same compound, the GI50 (MDA-MB-435) was 2.2 µM, the LC50 (concentration killing 50% of cells) (MDA-MB-435; read-out: LD50) was > 100 µM and the GI50 [15] was 2.93 µM. The CC50 [15, 21] was > 100 µM, the GI50 (CCRF-CEM) was 3.38 µM and the LC50 (concentration killing 50% of cells) (CCRF-CEM; read-out: LD50) was > 100 µM. For the same compound, the GI50 (A549) was 4.85 µM, the CC50 (A549; [21]) was > 100 µM and the GI50 [16] was 3.01 µM. The CC50 [16, 21] was > 100 µM, the GI50 [17] was 1.58 µM and the CC50 [17, 21] was > 100 µM. The GI50 [18] was 2.72 µM, the LC50 (concentration killing 50% of cells) ([18]; read-out: LD50) was > 100 µM and the GI50 [19] was 3.38 µM. The LC50 (concentration giving 50% net cell kill) ([19]; read-out: LD50) was > 100 µM, the GI50 (MCF7) was 2.58 µM and the CC50 (MCF7; [21]) was > 100 µM. The GI50 [20] was 10.7 µM and the CC50 [20, 21] was > 100 µM.
